pIC50: −log10 of the molar value. Converted amounts (≈) assume the structure as drawn.
Assays:
[1] = biological target: T1, Methionine aminopeptidase 1 (Saccharomyces cerevisiae S288c, UniProt Q01662); assay: Inhibitory activity against type I methionine aminopeptidase from Saccharomyces cerevisiae
T1 sequence (Q01662 whole entry): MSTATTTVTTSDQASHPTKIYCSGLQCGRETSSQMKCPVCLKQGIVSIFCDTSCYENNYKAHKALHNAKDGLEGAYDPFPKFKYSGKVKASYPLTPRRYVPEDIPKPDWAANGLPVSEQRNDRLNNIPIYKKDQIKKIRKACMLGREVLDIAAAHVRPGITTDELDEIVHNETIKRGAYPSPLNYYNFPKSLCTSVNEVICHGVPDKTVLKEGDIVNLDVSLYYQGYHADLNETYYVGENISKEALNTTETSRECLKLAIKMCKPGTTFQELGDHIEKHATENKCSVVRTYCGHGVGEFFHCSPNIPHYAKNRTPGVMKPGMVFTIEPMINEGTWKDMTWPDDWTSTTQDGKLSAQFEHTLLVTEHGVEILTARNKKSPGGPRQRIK
How it was run: (§1)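 Co(II)-activated enzyme: preincubated 30 min in 25 mM HEPES pH 7.5, 150 mM KCl, 15 mM methionine, 500 μM CoCl2. Chromogenic assay in 50 mM MOPS pH 7.0 with 1 mM DTNB and 100 μM thiopeptolide Met-S-Gly-Phe-OH. Final enzyme was 150 nM for EcMetAP1 and 330 nM for ScMetAP1. Hydrolysis read at 412 nm for 60 s. IC50 from inhibitor dilutions, […].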

[2] = biological target: T2, Methionine aminopeptidase (Escherichia coli K-12, UniProt P0AE18); assay: Inhibitory activity against Methionine aminopeptidase 1 from Escherichia coli; how it was run: as §1
T2 sequence (P0AE18 whole entry): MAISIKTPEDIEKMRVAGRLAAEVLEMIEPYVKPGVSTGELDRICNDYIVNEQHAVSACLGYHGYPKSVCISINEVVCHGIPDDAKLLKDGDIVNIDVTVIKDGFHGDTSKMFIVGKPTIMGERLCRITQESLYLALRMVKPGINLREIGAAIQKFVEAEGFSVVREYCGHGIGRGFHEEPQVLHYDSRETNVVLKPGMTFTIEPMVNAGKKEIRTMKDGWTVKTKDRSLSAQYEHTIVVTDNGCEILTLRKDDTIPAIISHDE

[3] = test system: Escherichia coli; assay: Selectivity of inhibitory activity of Methionine aminopeptidase 1 from Escherichia coli to Methionine aminopeptidase 1 from Saccharomyces cerevisiae
[4] = test system: Staphylococcus aureus; assay: Antibacterial activity against Staphylococcus aureus ATCC 25923 was determined after 24 hr; type: functional; conditions: ATCC 25923, 24 h
[5] = test system: Escherichia coli; assay: Antibacterial activity against enteropathogenic Escherichia coli ATCC 25922 was determined after 24 hr; type: functional; conditions: ATCC 25922, 24 h
[6] = test system: Pseudomonas aeruginosa; assay: Antibacterial activity against Pseudomonas aeruginosa ATCC 27853 was determined after 24 hr; type: functional; conditions: ATCC 27853, 24 h

SMILES: CCCC[C@@H](N)[C@H](O)C(=O)N[C@@H](C)C(=O)N[C@@H](CC(C)C)C(=O)OC
- pIC50 [1]: 4.02
- pIC50 [2]: 4.64

SMILES: CC(C)(C)C(=O)Nc1cccnc1C(=O)Nc1nccs1
- Ratio [3]: 1.59
- pIC50 [1]: 6.47
- pIC50 [2]: 6.27

SMILES: O=C(Nc1nccs1)c1ncccc1OC(=O)C1CCCCC1
- Ratio [3]: 7.5
- pIC50 [1]: 6.49
- pIC50 [2]: 5.62

SMILES: CC(=O)Oc1ccccc1C(=O)Oc1cccnc1C(=O)Nc1nccs1
- Ratio [3]: 0.11
- pIC50 [1]: 4.82
- pIC50 [2]: 5.80

SMILES: O=C(Oc1cccnc1C(=O)Nc1nccs1)c1cccc([N+](=O)[O-])c1
- Ratio [3]: < 0.006
- pIC50 [1]: < 4.00
- pIC50 [2]: 6.22

SMILES: CC(C)=CCCC(=O)Nc1cccnc1C(=O)Nc1nccs1
- Ratio [3]: 2
- pIC50 [1]: 6.51
- pIC50 [2]: 6.21

SMILES: O=C(Nc1nccs1)c1ncccc1O
- Ratio [3]: 0.38
- pIC50 [1]: 5.31
- pIC50 [2]: 5.73

SMILES: CCCCCC(=O)Nc1cccnc1C(=O)Nc1nccs1
- Ratio [3]: 0.61
- pIC50 [1]: 6.21
- pIC50 [2]: 6.42

SMILES: O=C(Oc1cccnc1C(=O)Nc1nccs1)c1ccccc1[N+](=O)[O-]
- Ratio [3]: < 0.021
- pIC50 [1]: < 4.00
- pIC50 [2]: 5.68

SMILES: COc1ccccc1C(=O)Oc1cccnc1C(=O)Nc1nccs1
- Ratio [3]: 3.1
- pIC50 [1]: 6.26
- pIC50 [2]: 5.77

SMILES: CC(C)=CC(=O)Oc1cccnc1C(=O)Nc1nccs1
- Ratio [3]: 5.3
- pIC50 [1]: 6.31
- pIC50 [2]: 5.59

SMILES: C=C(C)CC(=O)Nc1cccnc1C(=O)Nc1nccs1
- Ratio [3]: 0.032
- pIC50 [1]: 5.33
- pIC50 [2]: 6.82

SMILES: O=C(Oc1cccnc1C(=O)Nc1nccs1)c1ccccc1
- Ratio [3]: 1.2
- pIC50 [1]: 5.99
- pIC50 [2]: 5.91

SMILES: C/C=C(\C)C(=O)Oc1cccnc1C(=O)Nc1nccs1
- Ratio [3]: 11
- pIC50 [1]: 6.41
- pIC50 [2]: 5.36

SMILES: COc1cccc(C(=O)Oc2cccnc2C(=O)Nc2nccs2)c1[N+](=O)[O-]
- Ratio [3]: 0.56
- pIC50 [1]: 5.52
- pIC50 [2]: 5.77

SMILES: O=C(Oc1cccnc1C(=O)Nc1nccs1)c1ccccc1F
- Ratio [3]: 0.052
- pIC50 [1]: 4.80
- pIC50 [2]: 6.08

SMILES: O=CNc1cccnc1C(=O)Nc1nccs1
- Ratio [3]: 1
- MIC [4]: 62.5 µg/mL (≈ 252 µM)
- MIC [5]: 125 µg/mL (≈ 503 µM)
- MIC [6]: 500 µg/mL (≈ 2010 µM)
- pIC50 [1]: 6.49
- pIC50 [2]: 6.48

SMILES: CC(C)(C)OC(=O)Nc1cccnc1C(=O)Nc1nccs1
- Ratio [3]: 0.054
- pIC50 [1]: 5.47
- pIC50 [2]: 6.74

SMILES: CCC(=O)Nc1cccnc1C(=O)Nc1nccs1
- Ratio [3]: 0.74
- pIC50 [1]: 6.46
- pIC50 [2]: 6.59

SMILES: O=C(Cc1ccccc1)Oc1cccnc1C(=O)Nc1nccs1
- Ratio [3]: 2.7
- pIC50 [1]: 6.70
- pIC50 [2]: 6.27

SMILES: CC(C)=CC(=O)Nc1cccnc1C(=O)Nc1nccs1
- Ratio [3]: 0.29
- pIC50 [1]: 6.11
- pIC50 [2]: 6.66

SMILES: O=C(Oc1cccnc1C(=O)Nc1nccs1)c1ccc(F)c(Br)c1
- Ratio [3]: 0.74
- pIC50 [1]: 5.47
- pIC50 [2]: 5.60

SMILES: CC(C)=CCC(=O)Nc1cccnc1C(=O)Nc1nccs1
- Ratio [3]: 1.71
- pIC50 [1]: 6.85
- pIC50 [2]: 6.62

SMILES: O=C(Oc1cccnc1C(=O)Nc1nccs1)c1ccccc1I
- Ratio [3]: 1.5
- pIC50 [1]: 6.05
- pIC50 [2]: 5.89

SMILES: O=C(Nc1cccnc1C(=O)Nc1nccs1)c1ccc(F)cc1
- Ratio [3]: < 0.0136
- pIC50 [1]: < 4.00
- pIC50 [2]: 5.87

SMILES: CC(C)COC(=O)Nc1cccnc1C(=O)Nc1nccs1
- Ratio [3]: 0.036
- pIC50 [1]: 4.27
- pIC50 [2]: 5.72

SMILES: Nc1cccnc1C(=O)Nc1nccs1
- Ratio [3]: 0.052
- pIC50 [1]: 4.48
- pIC50 [2]: 5.77

SMILES: CCC(=O)Oc1cccnc1C(=O)Nc1nccs1
- Ratio [3]: 14
- MIC [4]: 125 µg/mL (≈ 451 µM)
- MIC [5]: 250 µg/mL (≈ 902 µM)
- MIC [6]: 500 µg/mL (≈ 1800 µM)
- pIC50 [1]: 6.42
- pIC50 [2]: 5.27

SMILES: O=C(Nc1nccs1)c1ccccn1
- Ratio [3]: 0.71
- MIC [4]: 2 µg/mL (≈ 9.74 µM)
- MIC [5]: 12.5 µg/mL (≈ 60.9 µM)
- MIC [6]: 250 µg/mL (≈ 1220 µM)
- pIC50 [1]: 5.15
- pIC50 [2]: 5.30

SMILES: O=C(Nc1cccnc1C(=O)Nc1nccs1)c1cccc(F)c1
- Ratio [3]: < 0.0071
- pIC50 [1]: < 4.00
- pIC50 [2]: 6.15

SMILES: O=C(Nc1nccs1)c1ncccc1NC(=O)C(F)(F)F
- Ratio [3]: 0.069
- pIC50 [1]: 5.31
- pIC50 [2]: 6.47

SMILES: CC(C)(C)C(=O)Oc1cccnc1C(=O)Nc1nccs1
- Ratio [3]: 0.87
- pIC50 [1]: 6.11
- pIC50 [2]: 6.17

SMILES: O=C(Nc1cccnc1C(=O)Nc1nccs1)c1ccccc1
- Ratio [3]: < 0.0089
- pIC50 [1]: < 4.00
- pIC50 [2]: 6.05

SMILES: CO[C@@H]1[C@H](OC(=O)/C=C/C=C/C=C/C=C/C(=O)O)CC[C@]2(CO2)[C@H]1[C@@]1(C)O[C@@H]1CC=C(C)C [FUMAGILLIN]
- pIC50 [1]: < 4.00
- pIC50 [2]: < 4.00

SMILES: O=C(Oc1cccnc1C(=O)Nc1nccs1)c1cccc(F)c1
- Ratio [3]: < 0.0095
- pIC50 [1]: < 4.00
- pIC50 [2]: 6.02

SMILES: C=CCC(=O)Nc1cccnc1C(=O)Nc1nccs1
- Ratio [3]: 0.34
- MIC [4]: 62.5 µg/mL (≈ 217 µM)
- MIC [5]: 125 µg/mL (≈ 434 µM)
- MIC [6]: 500 µg/mL (≈ 1730 µM)
- pIC50 [1]: 6.42
- pIC50 [2]: 6.89

SMILES: O=C(Oc1cccnc1C(=O)Nc1nccs1)c1ccc(F)cc1
- Ratio [3]: 0.018
- pIC50 [1]: 4.21
- pIC50 [2]: 5.96

SMILES: O=C(Nc1nccs1)c1ncccc1NC(=O)C1CCCCC1
- Ratio [3]: < 0.0087
- pIC50 [1]: < 4.00
- pIC50 [2]: 6.06

SMILES: O=C(Cc1ccccc1)Nc1cccnc1C(=O)Nc1nccs1
- Ratio [3]: 0.49
- pIC50 [1]: 6.09
- pIC50 [2]: 6.40

SMILES: O=C(Nc1cccnc1C(=O)Nc1nccs1)c1ccccc1F
- Ratio [3]: < 0.0028
- MIC [4]: 15.6 µg/mL (≈ 45.6 µM)
- MIC [5]: 250 µg/mL (≈ 730 µM)
- MIC [6]: 250 µg/mL (≈ 730 µM)
- pIC50 [1]: < 4.00
- pIC50 [2]: 6.55

SMILES: COc1ccccc1/C=C/C(=O)Oc1cccnc1C(=O)Nc1nccs1
- Ratio [3]: 0.21
- pIC50 [1]: 5.00
- pIC50 [2]: 5.68

SMILES: C/C=C(\C)C(=O)Nc1cccnc1C(=O)Nc1nccs1
- Ratio [3]: 0.026
- pIC50 [1]: 4.96
- pIC50 [2]: 6.55

SMILES: CCCCCC(=O)Oc1cccnc1C(=O)Nc1nccs1
- Ratio [3]: 0.59
- pIC50 [1]: 5.76
- pIC50 [2]: 5.99
